What was measured:
[1] = Cytotoxicity against HEK293T cells after 48 hrs; format: cell-based, HEK-293T; conditions: human
Outline: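 293T cells seeded at 700 cells/well in 1536-well format and cultured 24 h at 37 °C under 5% CO2. Compounds serially diluted in DMSO were added. After culture, viability was read by Alamar Blue diluted 1:1 in DMEM, incubated 4 h at room temperature, with fluorescence intensity measured.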

[2] = test system: Human immunodeficiency virus; experiment: Antiviral activity against HIV in HEK293T cells after 48 hrs; format: functional, organism-based; conditions: Human immunodeficiency virus 1, HEK-293T
Outline: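 HEK 293T cells grown in DMEM with 10% FBS and Pen/Strep/glutamine, seeded at 700 cells/well in 1536-well format, then cultured 24 h at 37 °C under 5% CO2. Compounds serially diluted in DMSO were added and incubated 1 h at 37 °C. Cells were then infected with HIV reporter virus at MOI ~1.0 and cultured 48 h at 37 °C. Read-out was luciferase activity.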

Row | SMILES | CC50 at 48 h [1] [nM] | EC50 [2] [nM]
1 | CCc1ncnc(NC(C)c2ccc(OC(=O)N(C)C)cc2)c1Cl (stereo not drawn) | > 10000 | 4
2 | CCc1ncnc(NC(C)c2ccc(OC(=O)NCCOCCNC(C)=O)cc2)c1Cl (stereo not drawn) | > 10000 | 5
3 | CCc1ncnc(NC(C)c2ccc(OC(=O)NCCCOCCCNC(C)=O)cc2)c1Cl (stereo not drawn) | > 10000 | 5
4 | CCc1ncnc(NC(C)c2ccc(NC(=O)N(C)CCCN(C)C(C)=O)cc2)c1Cl (stereo not drawn) | > 10000 | 4890
5 | CCc1ncnc(NC(C)c2ccc(NC(C)=O)cc2)c1Cl (stereo not drawn) | > 10000 | 1190
6 | CCc1ncnc(NC(CC)c2ccc(N(C)C)cc2)c1Cl (stereo not drawn) | > 10000 | 341
7 | CCc1ncnc(NC(CC)c2ccc(Oc3ncnc4ccccc34)cc2)c1Cl (stereo not drawn) | > 10000 | 48
8 | CCc1ncnc(NC(C)c2cccc3ccccc23)c1Cl (stereo not drawn) | > 10000 | 95
9 | CCc1ncnc(NC(C)c2ccc3ccccc3c2)c1Cl (stereo not drawn) | > 10000 | 139
10 | CCc1ncnc(NC(C)c2ccc3ccccc3n2)c1Cl (stereo not drawn) | > 10000 | 42
11 | CCc1ncnc(NC(C)c2cc3c(cc2O)CCCC3)c1Cl (stereo not drawn) | > 10000 | 778
12 | CCc1ncnc(NC(C)c2ccc3c(c2)NCCO3)c1Cl (stereo not drawn) | > 10000 | 29
13 | CCc1ncnc(NC(C)c2ccc3c(c2)N(C(C)=O)CCO3)c1Cl (stereo not drawn) | > 10000 | 35
14 | CCc1ncnc(NC(C)c2sc3ccccc3c2C)c1Cl (stereo not drawn) | > 10000 | 816
15 | CCc1ncnc(NC(C)c2ccc3c(c2)N=C(NCCO)CO3)c1Cl (stereo not drawn) | > 10000 | 353
16 | CCc1ncnc(NC(C)c2ccc(C(C)(C)C)cc2)c1Cl (stereo not drawn) | > 10000 | 16
17 | CCc1ncnc(NC(C)c2ccc(NC(=O)CCCC[C@@H]3SC[C@@H]4NC(=O)N[C@@H]43)cc2)c1Cl (stereo partly drawn) | > 10000 | 622
18 | CCC(Nc1cc(C)ncn1)c1ccc(Oc2ccc(F)cc2)cc1 (stereo not drawn) | > 10000 | 324
19 | CCCc1cc(NC(CC)c2ccc(Oc3ccc(F)cc3)cc2)ncn1 (stereo not drawn) | > 10000 | 96
20 | CCc1ncnc(NC(CC)c2ccc(Oc3ccc(F)cc3)cc2)c1Br (stereo not drawn) | > 10000 | 3

Row | SMILES | CC50 at 48 h [1] [nM] | EC50 [2] [nM]
21 | CCc1ncnc(NC(C)c2ccc(OC(=O)N(C)CCCN(C)C(C)=O)cc2)c1Cl (stereo not drawn) | > 10000 | 327
22 | CCc1ncnc(N(C)C(C)c2ccc(OC(=O)N(C)C)cc2)c1Cl (stereo not drawn) | > 10000 | > 10000
23 | CCc1ncnc(N(C)C(C)c2ccc(OC(=O)N(C)CCOCCN(C)C(C)=O)cc2)c1Cl (stereo not drawn) | > 10000 | > 10000
24 | CCc1ncnc(NC(C)c2ccc(NC(=O)N(C)CCOCCN(C)C(C)=O)cc2)c1Cl (stereo not drawn) | > 10000 | 3020
25 | CCc1ncnc(NC(C)c2ccc(OC(=O)NCCOCCOCCOCCNC(C)=O)cc2)c1Cl (stereo not drawn) | > 10000 | 190
26 | CCCc1ncnc(NC(CC)c2ccc(Oc3ccc(F)cc3)cc2)c1Br (stereo not drawn) | > 10000 | 760
27 | CCc1ncnc(NC(CC)c2ccc(C(C)(C)C)cc2)c1Cl (stereo not drawn) | > 10000 | 28
28 | CCc1ncnc(NC(C)c2cc3cccc(OC)c3o2)c1Cl (stereo not drawn) | > 10000 | 691
29 | CCc1ncnc(NCc2ccc(C(C)(C)C)cc2)c1Cl | > 10000 | 331
30 | CCc1ncnc(NC(CC)c2ccc([N+](=O)[O-])cc2)c1Cl (stereo not drawn) | > 10000 | 2660
31 | CCc1ncnc(NC(CC)c2ccc(-c3ccccc3)cc2)c1Cl (stereo not drawn) | > 10000 | 17
32 | CCc1ncnc(NC(C)c2ccc3c(c2)CCCC3)c1Cl (stereo not drawn) | > 10000 | 170
33 | CCC(Nc1nc(C)nc(Cl)c1N)c1ccc(Oc2ccc(F)cc2)cc1 (stereo not drawn) | > 10000 | 15
34 | CCc1nc(C)nc(NC(CC)c2ccc(Oc3ccc(F)cc3)cc2)c1Br (stereo not drawn) | > 10000 | 18
35 | CCc1ncnc(NC(C)c2ccc(OC(=O)NCCCNC(C)=O)cc2)c1Cl (stereo not drawn) | > 10000 | 190
36 | CCC(Nc1cc(COC)ncn1)c1ccc(Oc2ccc(F)cc2)cc1 (stereo not drawn) | > 10000 | 31
37 | CCc1ncnc(NC(C)c2ccc(OC(=O)N(C)CCOCCN(C)C(C)=O)cc2)c1Cl (stereo not drawn) | > 10000 | 4
38 | O=C1Nc2ccc(Cl)cc2C(C#CC2CC2)(C(F)(F)F)O1 (single isomer, unassigned) [EFAVIRENZ] | 10000 | 0.5
39 | Cc1ccnc2c1NC(=O)c1cccnc1N2C1CC1 [NEVIRAPINE] | > 10000 | 50

— ChEMBL document CHEMBL1138380, “4-Aminopyrimidines as novel HIV-1 inhibitors” (Bioorg Med Chem Lett, 2007)
